Source: PMC4024982 (International Journal of Nanomedicine, 2014)

Columns and labels:
Assay type in all cases: in vivo, Sprague Dawley rats
TIMP-1 = experiment: Immunofluorescence staining of knee joint sections; settings: 6 weeks after injection; diffuse positive staining in control
In short: (§1)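 OA knees in female 12-week-old SD rats (ACL/MCL transection plus medial meniscectomy), injected intra-articularly with 0.2 mL at 3 weeks post-surgery, uninjected controls. Joints harvested 6 weeks post-injection and formalin-fixed. Sections immunostained for MMP-9, caspase-8, TIMP-1 and collagen II using Alexa Fluor 488/594 secondary antibodies, DAPI counterstain, then examined by fluorescence microscopy.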

[1] = tested on: rat knee osteoarthritis model; experiment: Micro-CT analysis of OA knee joints; settings: 6 weeks after injection
In short: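 Hind limbs from OA rats (female, 12-week-old SD; ACL/MCL transection with medial meniscectomy) given 0.2 mL intra-articular injection 3 weeks post-surgery, or left uninjected. Harvested 6 weeks post-injection and formalin-fixed. Micro-CT: 80 kVp, 500 μA, 0.21 s scan, 30 calibrations, 30.74 mm fields of view. BMD measured at the lateral femoral condyle. OA graded semiquantitatively by osteophytes and joint destruction.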

[2] = tested on: rat knee osteoarthritis model; experiment: Histological analysis, modified Mankin scoring; settings: 6 weeks after injection; scale 0–4; negative control 2.5±0.3
caspase-8 = experiment: Immunofluorescence staining of knee joint sections; settings: 6 weeks after injection; diffuse positive staining in control
In short: as §1

Ac-KLDLKLDLKLDL-NH2 [SAP, Ac-KLDLKLDLKLDL-NH2]
TIMP-1 immunofluorescence staining (TIMP-1): decreased expression | bone mineral density (lateral femoral condyle, micro-CT) ([1]; control 1,067.0±12.2): 1,033.3±17.4 | Number of animals in each osteoarthritis grade: Grade 1 ([1]; micro-CT): 1 | Number of animals in each osteoarthritis grade: Grade 2 ([1]; micro-CT): 0 | Number of animals in each osteoarthritis grade: Grade 3 ([1]; micro-CT): 2 | Number of animals in each osteoarthritis grade: Grade 4 ([1]; micro-CT): 1 | Alcian blue staining component of modified Mankin score (proteoglycan content) [2]: 0.5±0.3 | caspase-8 immunofluorescence staining (caspase-8): decreased expression
